From ChEMBL document CHEMBL3351296, “Synthesis, antioxidant and photoprotection activities of hybrid derivatives useful to prevent skin cancer” (Bioorg Med Chem, 2014) come the findings set out here.

pIC50: −log10 of the molar value.

Data set [1] in a line: Antioxidant activity of the compound assessed as reduction in absorbance of DPPH after 60 mins incubation at 100 uM by DPPH radical scavenging /microplate assay. Particulars: 1 h. It is filed as physicochemical. The essentials: (§1)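 DPPH radical prepared in methanol. Test compounds and standards made as 10 mM DMSO stocks, diluted in methanol, and tested at […]; final DMSO […]. Samples mixed with DPPH in triplicate, kept at 37 °C protected from light, and read at 519 nm after 30 and 60 min. % scavenging = (Abs control − Abs sample)/Abs control × 100.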
Background: Loss of DPPH colour is used to gauge radical scavenging.

Data set [2] is described as follows: In vitro photoprotection of the compound assessed as sun protection factor by Optometric 290S analyzer. In short, it runs like this: (§2)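 Transmittance scans were taken from 290 to 400 nm at 2 nm intervals and compared against a reference scan. SPF, UVA protection factor and UVA/UVB ratio were calculated from the transmittance data.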
A short description of data set [3]: In vitro photoprotection of the compound assessed as UVA to UVB ratio by Optometric 290S analyzer. In short, it runs like this:
as §2

A short description of data set [4]: In vitro photoprotection of the compound assessed as UVA protection factor by Optometric 290S analyzer. The essentials: as §2
Data set [5] can be described thus: Antioxidant activity of the compound assessed as reduction in absorbance of DPPH after 60 mins incubation at 300 uM by DPPH radical scavenging /microplate assay. Particulars: 1 h. In kind it is physicochemical. In short, it runs like this:
as §1

The nature of data set [6]: Antioxidant activity of the compound assessed as reduction in absorbance of DPPH after 60 mins incubation at 35 uM by DPPH radical scavenging /microplate assay. In kind it is physicochemical. The note with it: 1 h. In short, it runs like this:
as §1

A short description of data set [7]: Antioxidant activity of the compound assessed as reduction in absorbance of DPPH after 60 mins incubation at 1000 uM by DPPH radical scavenging /microplate assay. It is filed as physicochemical. The note with it: 1 h. The essentials: as §1
A short description of data set [8]: Antioxidant activity of the compound assessed as reduction in absorbance of DPPH after 60 mins incubation by DPPH radical scavenging /microplate assay. It is filed as physicochemical. The essentials:
as §1

As to `CC(C)(C)c1ccc(C(=O)N/N=C/c2cc(O)cc(O)c2)cc1`, the “inhibition (INH)” value in data set [1] came out at 10.9%; in data set [5], 20.1%; in data set [6], 7%; in data set [7], 31.3%. Also, the SPF in data set [2] amounted to 4. The Ratio in data set [3] was 0.6. In data set [4], the UVAPF turned out to be 3.
In the case of `CCCCC(CC)COC(=O)C=Cc1ccc(OC)cc1` (configuration not stated), the SPF in data set [2] turned out to be 13.
The pIC50 is the negative decadic logarithm of the IC50, by convention in mol/L. As for `O=C1O[C@H]([C@@H](O)CO)C(O)=C1O` [ASCORBIC ACID], the “inhibition (INH)” value in data set [1] amounted to 77.9%; in data set [5], 80.7%; in data set [6], 18.8%; in data set [7] it was 81.2%. Also, the pIC50 in data set [8] was 4.19.
For `CC(C)(C)c1ccc(C(=O)N/N=C/c2ccc(O)cc2)cc1`, the “inhibition (INH)” value in data set [1] was 15%; in data set [5] it was 28.9%; in data set [6], 10.2%; in data set [7], 38.7%. The SPF in data set [2] is 2. Further, the Ratio in data set [3] is 0.8. Further, the UVAPF in data set [4] was found to be 2.
For `COc1ccc(/C=C/C=N/NC(=O)c2ccc(C(C)(C)C)cc2)cc1`, the inhibition (INH) is -8.3% in data set [1], -5.6% in data set [5], -6.6% in data set [6] and -7.1% in data set [7]. For the same compound, the SPF in data set [2] is 4. For the same compound, the Ratio in data set [3] turned out to be 1. In addition, the UVAPF in data set [4] amounted to 4.
On to `O=C(N/N=C/c1ccc(O)cc1)c1ccc(O)cc1`, for which the “inhibition (INH)” value in data set [1] is reported as 38%; in data set [5] it was 54.4%; in data set [6], 18.4%; in data set [7] it was 65%. Also, the SPF in data set [2] was found to be 3. Besides, the pIC50 in data set [8] is 3.56. Moreover, the Ratio in data set [3] was determined as 0.8. Also, the UVAPF in data set [4] turned out to be 2.
Consider `COc1cc(/C=C/C=N/NC(=O)c2ccc(O)cc2)ccc1O`, for which the “inhibition (INH)” value in data set [1] is 56.7%; in data set [5], 77.2%; in data set [6], 34.8%; in data set [7] it was 75.5%. In data set [2], the SPF turned out to be 2. In data set [8], the pIC50 was 4.05. The Ratio in data set [3] came to 1.2. For the same compound, the UVAPF in data set [4] was found to be 2.
Take `Oc1ccc(/C=C/c2cc(O)cc(O)c2)cc1` [RESVERATROL]: the “inhibition (INH)” value in data set [1] is on record as 45.5%; in data set [5] it was 71.3%; in data set [6], 20.5%; in data set [7] it was 73.8%. The SPF in data set [2] stood at 2. The pIC50 in data set [8] was 3.96. The Ratio in data set [3] was found to be 0.6. Further, the UVAPF in data set [4] came out at 2.
Take `COc1ccc(C(=O)CC(=O)c2ccc(C(C)(C)C)cc2)cc1`: the Ratio in data set [3] was 1.8. In addition, the UVAPF in data set [4] was 39.
On to `COc1ccc(/C=C/C=N/NC(=O)c2ccc(O)cc2)cc1`, for which the inhibition (INH) was -1.5% in data set [1], -2.6% in data set [5], -3.4% in data set [6] and 2.8% in data set [7]. In addition, the SPF in data set [2] came out at 2. The Ratio in data set [3] came to 1.1. Moreover, the UVAPF in data set [4] came out at 2.
On to `COc1cc(/C=C/C=N/NC(=O)c2ccc(C(C)(C)C)cc2)ccc1O`, for which the “inhibition (INH)” value in data set [1] amounted to 45.6%; in data set [5], 75.1%; in data set [6], 20%; in data set [7], 76.1%. The SPF in data set [2] stood at 2. Moreover, the pIC50 in data set [8] is 3.96. The Ratio in data set [3] turned out to be 1.1. The UVAPF in data set [4] worked out at 2.
Consider `COc1ccc(C(=O)c2ccccc2)c(O)c1`, for which, in data set [2], the SPF was 1. The Ratio in data set [3] worked out at 0.6.
Regarding `O=C(N/N=C/c1cc(O)cc(O)c1)c1ccc(O)cc1`, the “inhibition (INH)” value in data set [1] was 11.2%; in data set [5] it was 26.5%; in data set [6] it was 5.6%; in data set [7], 34.2%. The SPF in data set [2] was found to be 5. In addition, the Ratio in data set [3] amounted to 0.6. For the same compound, the UVAPF in data set [4] turned out to be 4.
